Measurements: ChEMBL document CHEMBL3808330, “Peroxide Natural Products from Plakortis zyggompha and the Sponge Association Plakortis halichondrioides-Xestospongia deweerdtae: Antifungal Activity against Cryptococcus gattii” (J Nat Prod, 2016)
≈ marks a conversion by molar mass, not a printed value.

Experiments:
[1] = tested on: Cryptococcus gattii species complex; assay: Antifungal activity against Cryptococcus gattii after 48 hrs by microbroth dilution method; assay type: functional, Cryptococcus bacillisporus
In short: (§1)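 Microbroth dilution per CLSI protocol in antibiotic medium 3; growth read as optical density at 590 nm in microplate wells; MIC90 reported. C. albicans ATCC 14503; C. krusei patient isolate from UC Davis clinical microbiology; C. gattii and C. grubii strains gifted from UC Davis.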

[2] = Stability assessed as drug degradation under ambient conditions by 1H-NMR spectroscopic method; assay type: physicochemical
[3] = Drug degradation in presence of 3-tert-butyl-4-hydroxy-5-methylphenyl sulfide at -20 degC after 12 hrs by 1H-NMR spectroscopic method; assay type: physicochemical
[4] = Drug degradation in presence of 3-tert-butyl-4-hydroxy-5-methylphenyl sulfide at -20 degC after 48 hrs by 1H-NMR spectroscopic method; assay type: physicochemical
Candida albicans = assay: Antifungal activity against Candida albicans ATCC 14503 after 48 hrs by microbroth dilution method; assay type: functional; conditions: ATCC 14503, 48 h; in short: as §1
Cryptococcus neoformans = assay: Antifungal activity against Cryptococcus grubii after 48 hrs by microbroth dilution method; assay type: functional; in short: as §1
Pichia kudriavzevii = assay: Antifungal activity against fluconazole-resistant Candida krusei after 48 hrs by microbroth dilution method; assay type: functional; in short: as §1

Structure (SMILES) | MIC90 [1] [µM] | Stability [2] | Stability [3] | Stability [4] | MIC90 (Candida albicans) [µM] | MIC90 (Cryptococcus neoformans) [µM] | MIC90 (Pichia kudriavzevii) [µM]
CC(=C\Cc1ccccc1)/C=C(\C)C[C@@H](C)C[C@@]1(C)C[C@@](C)(/C=C/C(=O)O)OO1 | > 100 | Unstable | Stable | Unstable | > 100 |  | 
CC(=C\Cc1ccccc1)/C=C(\C)C[C@@H](C)C[C@@]1(C)C[C@@](C)(CC(=O)O)OO1 | > 100 | Unstable | Stable | Unstable | > 100 |  | 
CCCCCC[C@]1(CC)C[C@H](CC)[C@H](CC(=O)OC)OO1 | > 100 |  |  |  | > 100 |  | 
CCCCC[C@]1(CC)C[C@H](CC)[C@H](CC(=O)OC)OO1 | > 100 |  |  |  | > 100 |  | 
CCCCC[C@]1(CC)C[C@H](CC)[C@H](CC(=O)O)OO1 | 36 (≈ 9.81 µg/mL) |  |  |  | 27 (≈ 7.35 µg/mL) | 26 (≈ 7.08 µg/mL) | 10 (≈ 2.72 µg/mL)
CCCCCC[C@]1(CC)C[C@H](CC)[C@H](CC(=O)O)OO1 | 9.6 (≈ 2.75 µg/mL) |  |  |  | 22 (≈ 6.3 µg/mL) | 6 (≈ 1.72 µg/mL) | 4.3 (≈ 1.23 µg/mL)
C/C(=C\C=C\Cc1ccccc1)C[C@@H](C)C[C@@]1(C)C[C@@](C)(/C=C/C(=O)O)OO1 | > 100 | Unstable | Stable | Unstable | > 100 |  | 
CCCCC[C@]1(CC)C[C@H](CC)[C@@H]([C@H](O)C(=O)O)O1 | > 100 |  |  |  | > 100 |  | 
C[C@H](CCCCCCCCCc1ccccc1)C[C@]1(C)C[C@H](C)[C@H](CC(=O)O)OO1 | 2.4 (≈ 1 µg/mL) |  |  |  | 13 (≈ 5.44 µg/mL) | 3.4 (≈ 1.42 µg/mL) | 2.7 (≈ 1.13 µg/mL)
